Results gathered from unrelated publications.
Target: Inhibitor of nuclear factor kappa-B kinase subunit alpha (CHUK, Homo sapiens, UniProt O15111)
One construct used (O15111 1-745): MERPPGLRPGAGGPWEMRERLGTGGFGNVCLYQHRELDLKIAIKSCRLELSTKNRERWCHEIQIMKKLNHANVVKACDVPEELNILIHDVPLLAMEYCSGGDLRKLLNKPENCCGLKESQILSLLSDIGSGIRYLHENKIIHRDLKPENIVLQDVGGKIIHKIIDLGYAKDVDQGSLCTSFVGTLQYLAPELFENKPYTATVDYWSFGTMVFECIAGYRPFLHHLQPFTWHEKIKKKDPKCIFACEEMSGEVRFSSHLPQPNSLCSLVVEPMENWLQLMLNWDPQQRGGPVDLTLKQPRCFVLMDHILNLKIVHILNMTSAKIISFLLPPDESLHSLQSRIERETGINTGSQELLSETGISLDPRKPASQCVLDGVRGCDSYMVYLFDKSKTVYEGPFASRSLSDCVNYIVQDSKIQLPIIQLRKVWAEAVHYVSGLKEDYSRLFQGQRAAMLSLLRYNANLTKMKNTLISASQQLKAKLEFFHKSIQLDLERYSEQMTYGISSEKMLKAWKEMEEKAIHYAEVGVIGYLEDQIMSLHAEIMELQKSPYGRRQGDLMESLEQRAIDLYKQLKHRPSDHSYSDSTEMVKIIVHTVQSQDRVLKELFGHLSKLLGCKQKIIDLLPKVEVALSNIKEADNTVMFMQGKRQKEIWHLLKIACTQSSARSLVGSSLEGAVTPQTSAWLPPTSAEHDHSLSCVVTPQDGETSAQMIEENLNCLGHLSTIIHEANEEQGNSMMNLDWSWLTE

Nc1c(C(=O)NCc2ccc(C(=O)NCCCC3CCCCC3)cc2)cnn1-c1ccccc1
remaining binding (cell-free assay, competition with immobilised ligand; 0.1 µM): 100%

O=C(c1ccc(Nc2ncc(Cl)c(-c3ccc(Cl)s3)n2)cc1)N1CCC(N2CCCC2)CC1
remaining binding (binding, competition with immobilised ligand; 1 µM): 2.9%

CS(=O)(=O)c1cc(C2(NC(=O)c3cncc4c3cnn4-c3ccc(F)cc3)CC2)ccn1
remaining binding (cell-free assay, competition with immobilised ligand; 1 µM): 100%

COc1ncc2cc3ccccc3nc2c1C#N
remaining binding (cell-free assay, competition with immobilised ligand; 5 µM): 98%

C=CC(=O)N1CCC(C(=O)NCC(=O)N2CCN(c3nc(-c4cnc(N)nc4C(F)F)nc(N4CCOCC4)n3)CC2)CC1
remaining binding (binding, competition with immobilised ligand; 1 µM): 71%

N[C@@H]1CCN(c2nccc(-c3cnn4ncccc34)n2)C1
remaining binding (binding; 1 µM): 100%

CCC(=O)N[C@H]1CC[C@@H](C(=O)N(C)c2ccc(-c3nc4ccccc4o3)cc2)C1
remaining binding (cell-free assay, competition with immobilised ligand; 1 µM): 100%

Cc1cnc(Nc2ccc(C(=O)N3CCC(N4CCCC4)CC3)cc2)nc1-c1cc2ccccc2s1
remaining binding (binding, competition with immobilised ligand; 1 µM): 1.3%

C[C@H]1CCN(c2nccc(-c3cnn4ncccc34)n2)C1
remaining binding (binding; 1 µM): 62%

C[C@@H]1CN(c2ccc3ncc(-c4ccc5[nH]nc(C6CC6)c5c4)n3n2)C[C@H](C)O1
remaining binding (binding, competition with immobilised ligand; 0.5 µM): 85%

C[C@@H](c1ccc(-n2cnc3c(N)ncnc32)cc1)N1CCc2nn(C)c(Cc3ccccc3)c2C1=O
remaining binding (binding, competition with immobilised ligand; 0.1 µM): 80%

CN(C)c1nccc(-c2cnc3ncccn23)n1
remaining binding (binding; 1 µM): 71%

C[C@@]1(Cc2ccc(C#N)cc2)C(=O)N(c2cc(Cl)cc(Cl)c2)c2ncc(C(=O)NC3(c4nc(C5CCC5)no4)CC3)n21
remaining binding (cell-free assay, competition with immobilised ligand; 1 µM): 100%

N#Cc1ccccc1CSc1nnc2c(n1)[nH]c1ccccc12
remaining binding (binding, competition with immobilised ligand; 10 µM): 100%

O=C(NC[C@@H]1[C@H]2CN(C(=O)OCc3cc(C(F)(F)F)cc(C(F)(F)F)c3)C[C@@H]12)c1ccc2[nH]nnc2c1
remaining binding (cell-free assay, competition with immobilised ligand; 1 µM): 100%

CN(C)c1nccc(-c2cnn3ncccc23)n1
remaining binding (binding; 1 µM): 81%

O=C(NCC1CCOCC1)c1n[nH]cc1NC(=O)c1c(F)cccc1F
remaining binding (binding, competition with immobilised ligand; 1 µM): 86%

CN(CCCC(F)(F)F)c1nccc(-c2cnn3ncccc23)n1
remaining binding (binding; 1 µM): 99%

Cc1nccc(COC(=O)N2C[C@@H]3[C@@H](CNC(=O)c4ccc5[nH]nnc5c4)[C@@H]3C2)n1
remaining binding (cell-free assay, competition with immobilised ligand; 1 µM): 100%

CNC(=O)[C@@H]1CC[C@@H](n2c(-c3ccc4cnccc4c3)nc3ccc(C(=O)NCc4cccc(C(N)=O)c4)cc32)C1
remaining binding (binding, competition with immobilised ligand; 1 µM): 100%

COc1cc(-c2cn(C3CCc4ccccc4N(CC(F)(F)F)C3=O)nn2)ccc1-n1ccc(C)n1 (stereo not shown)
remaining binding (cell-free assay, competition with immobilised ligand; 1 µM): 98%

c1cnn2ncc(-c3ccnc(N4CCC45COC5)n3)c2c1
remaining binding (binding; 1 µM): 35%

O=C(c1ccc(Nc2ncc(Cl)c(-c3cc4ccccc4s3)n2)cc1)N1CCC(N2CCCC2)CC1
remaining binding (binding, competition with immobilised ligand; 1 µM): 0.8%

CCCOc1ccc([C@@H]2[C@@H](C(=O)O)[C@H](c3ccc4c(c3)OCO4)CN2CC(=O)Nc2c(CC)cccc2CC)cc1
remaining binding (cell-free assay, competition with immobilised ligand; 1 µM): 86%

CN(c1nccc(-c2cnn3ncccc23)n1)C1CC1
remaining binding (binding; 1 µM): 100%
